The target of series [1] is T1, protoporphyrinogen oxidase (PPO) (Mus musculus, UniProt P51175).
T1 sequence (P51175 1-477): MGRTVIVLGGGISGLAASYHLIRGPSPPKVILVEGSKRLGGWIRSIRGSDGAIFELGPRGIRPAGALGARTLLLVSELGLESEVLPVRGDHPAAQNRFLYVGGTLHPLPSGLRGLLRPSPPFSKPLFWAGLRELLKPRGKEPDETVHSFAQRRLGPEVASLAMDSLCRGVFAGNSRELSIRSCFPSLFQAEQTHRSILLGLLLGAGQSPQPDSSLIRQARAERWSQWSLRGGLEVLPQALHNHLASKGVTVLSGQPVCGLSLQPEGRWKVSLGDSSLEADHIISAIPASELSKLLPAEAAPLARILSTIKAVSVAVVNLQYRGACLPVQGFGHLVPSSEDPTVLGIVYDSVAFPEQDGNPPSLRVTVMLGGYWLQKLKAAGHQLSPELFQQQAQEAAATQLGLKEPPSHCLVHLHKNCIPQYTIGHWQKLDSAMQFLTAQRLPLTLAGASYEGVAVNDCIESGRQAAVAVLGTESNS
Kind of series: PPO-inhibition assay, mouse liver mitochondrial fraction. It is filed as biochemical. The procedure, abridged: (§1)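 Liver mitochondria came from pooled SD rats and humans, or were freshly kit-isolated from Crl:CD1 mice and TOYO beagles. They were used at 0.2 mg protein/mL in 100 mM Tris-HCl pH 7.5 with 0.1% Triton-X, 1 mM EDTA and 40 mM ascorbate, preincubated 10 min at 37°C, then given 0.5 µM protoporphyrinogen IX. PPIX fluorescence (ex 410/em 630 nm) was read for 60 min at 37°C. Heat-killed mitochondria gave the background, and IC50 came from 4-parameter fits over 3 runs.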

Series [2] can be described thus: In vitro metabolism study in liver microsomes. Conditions: mouse liver microsomes, 10 µM, NADPH, 37°C. It is filed as in vitro ADME. In general terms: Liver microsomes are a subcellular fraction often used to study metabolism.
Series [3] can be described thus: Toxicokinetics in plasma, rat 90-day study. It is filed as in vivo. The note with it: rats, 90-day dietary administration (data not shown).
Series [4] is described as follows: In vitro metabolism study in liver microsomes. It is filed as in vitro ADME. Conditions: human liver microsomes, 10 µM, NADPH, 37°C.
Series [5] is described as follows: Toxicokinetics in plasma, mouse 90-day study. It is filed as in vivo. The note with it: mice, 90-day dietary administration (data not shown).
For series [6], the target named is T2, protoporphyrinogen oxidase (PPO) (Canis lupus familiaris, UniProt A0A8I3Q7Z3).
T2 sequence (A0A8I3Q7Z3 1-480): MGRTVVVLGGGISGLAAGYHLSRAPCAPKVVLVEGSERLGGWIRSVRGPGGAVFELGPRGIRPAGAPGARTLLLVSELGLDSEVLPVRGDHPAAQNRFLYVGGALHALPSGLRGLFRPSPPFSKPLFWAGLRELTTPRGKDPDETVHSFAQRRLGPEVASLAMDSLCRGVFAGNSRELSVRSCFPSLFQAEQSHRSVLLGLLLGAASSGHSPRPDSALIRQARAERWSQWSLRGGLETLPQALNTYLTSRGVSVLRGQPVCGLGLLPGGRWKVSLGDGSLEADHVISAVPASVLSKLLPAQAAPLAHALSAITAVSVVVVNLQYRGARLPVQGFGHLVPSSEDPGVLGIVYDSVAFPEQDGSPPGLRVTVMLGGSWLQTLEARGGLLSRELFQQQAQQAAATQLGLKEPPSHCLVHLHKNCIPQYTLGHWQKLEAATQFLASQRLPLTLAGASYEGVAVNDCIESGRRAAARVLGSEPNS
Kind of series: PPO-inhibition assay, dog liver mitochondrial fraction. It is filed as biochemical. In a few lines: as §1

A short description of series [7]: In vitro metabolism study in liver microsomes. It is filed as in vitro ADME. The note with it: rat liver microsomes, 10 µM, NADPH, 37°C.
The target of series [8] is T3, protoporphyrinogen oxidase (PPO) (Rattus norvegicus, UniProt D3ZVN7).
T3 sequence (D3ZVN7 1-488): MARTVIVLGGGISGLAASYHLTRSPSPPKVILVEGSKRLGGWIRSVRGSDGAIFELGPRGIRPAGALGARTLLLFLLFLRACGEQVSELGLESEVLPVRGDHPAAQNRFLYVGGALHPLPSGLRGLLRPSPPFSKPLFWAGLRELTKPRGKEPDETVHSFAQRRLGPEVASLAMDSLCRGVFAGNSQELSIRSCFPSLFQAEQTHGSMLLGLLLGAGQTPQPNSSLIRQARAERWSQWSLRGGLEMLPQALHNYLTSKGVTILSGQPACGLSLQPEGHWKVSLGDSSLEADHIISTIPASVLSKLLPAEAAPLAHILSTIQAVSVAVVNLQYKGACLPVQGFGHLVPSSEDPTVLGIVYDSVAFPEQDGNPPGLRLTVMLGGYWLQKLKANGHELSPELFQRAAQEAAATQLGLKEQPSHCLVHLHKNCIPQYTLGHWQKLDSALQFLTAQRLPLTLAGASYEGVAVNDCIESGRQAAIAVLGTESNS
The experiment in a line: PPO-inhibition assay, rat liver mitochondrial fraction. It is filed as biochemical. In a few lines: as §1

A further series has as its system Crl:CD1(ICR) mice. Kind of series: 90-day subchronic toxicity study with epyrifenacil in mice. It is filed as in vivo. Conditions: mouse, 90-day study. The procedure, abridged: (§2)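 Crl:CD1(ICR) mice, 10 per sex per group, had free access to diet containing 0 (basal diet), 5, 25 or 100 ppm for 90 consecutive days. TK satellite groups held 24 mice per sex. The study was run to test guidelines under GLP.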

Test in series [9]: as above
It is filed as in vivo. The note with it: Crl:CD1(ICR), mouse, in vivo, oral. In a few lines:
as §2

Series [10] can be described thus: Toxicokinetics in plasma, dog 90-day study. It is filed as in vivo. Conditions: dog plasma, 90-day oral capsule administration.
For series [11], the target named is T4, protoporphyrinogen oxidase (PPO) (Homo sapiens, UniProt P50336).
T4 sequence (P50336 1-477): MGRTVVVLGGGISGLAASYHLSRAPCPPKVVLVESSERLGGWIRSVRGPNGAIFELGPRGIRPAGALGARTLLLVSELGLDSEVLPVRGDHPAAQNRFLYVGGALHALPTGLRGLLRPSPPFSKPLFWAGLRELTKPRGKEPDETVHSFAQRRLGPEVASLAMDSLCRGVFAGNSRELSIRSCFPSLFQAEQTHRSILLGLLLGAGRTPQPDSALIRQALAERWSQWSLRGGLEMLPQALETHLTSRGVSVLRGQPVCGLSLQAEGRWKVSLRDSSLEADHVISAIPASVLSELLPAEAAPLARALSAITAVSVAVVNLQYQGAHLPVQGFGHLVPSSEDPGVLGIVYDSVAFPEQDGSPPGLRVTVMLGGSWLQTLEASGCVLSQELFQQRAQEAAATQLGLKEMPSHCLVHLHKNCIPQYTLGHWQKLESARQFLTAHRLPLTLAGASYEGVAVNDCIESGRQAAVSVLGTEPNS
The experiment in a line: PPO-inhibition assay, human liver mitochondrial fraction. It is filed as biochemical. The procedure, abridged: as §1

Series [12] is described as follows: 90-day subchronic toxicity study with epyrifenacil in dogs. It is filed as in vivo, dog. The note with it: beagle, dog, in vivo, oral. In a few lines:
(§3)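 Beagles, 4 per sex per group, were dosed orally with gelatin capsules at 0, 100, 300 or 1000 mg/kg/day for 90 consecutive days. The study was run to test guidelines under GLP.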

The subject of another series is Beagle dogs. The description is as above. It is filed as in vivo, dog. In a few lines: as §3
Series [13] can be described thus: 90-day subchronic toxicity study with epyrifenacil in rats. It is filed as in vivo, rat. Conditions: Crl:CD(SD), rat, in vivo, oral. The procedure, abridged:
(§4)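 Crl:CD(SD) rats, 10 per sex per group, had free access to diet containing 0 (basal diet), 50, 300 or 800 ppm for 90 consecutive days. TK satellite groups held 4 rats per sex. The study was run to test guidelines under GLP.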

Another series concerns Crl:CD(SD) rats. The series is described as above. It is filed as in vivo, rat. In a few lines:
as §4

A short description of series [14]: Incubation of epyrifenacil without microsomal fractions. It is filed as in vitro ADME. Conditions: 30 min of incubation.

Data on one molecule can be found in publication PMC8640676 (Journal of Pesticide Science, 2021).

Structures are written as SMILES.

Turning to `CCOC(=O)COc1ncccc1Oc1cc(-n2c(=O)cc(C(F)(F)F)n(C)c2=O)c(F)cc1Cl` [epyrifenacil, ethyl[(3-{2-chloro-4-fluoro-5-[3-methyl-2,6-dioxo-4-(trifluoromethyl)-3,6-dihydropyrimidin-1(2H)-yl]phenoxy}pyridin-2-yl)oxy]acetate], the IC50 in series [1] turned out to be 2.2 ± 0.03 nM; in series [6] it was 7.6 ± 0.18 nM; in series [8] it was 2.6 ± 0.05 nM; in [11], 10.2 ± 0.66 nM. Besides, the “Time within which epyrifenacil almost disappeared” value in series [2], in series [4] and in series [7] was not above 5 min throughout. Moreover, the figures for the “Parent epyrifenacil detected in plasma” value in series [3], in [5] and in series [10] were “no measurable amount”, “no measurable amount” and “not more than 0.04 µg/mL”, respectively. Further, the Major adverse findings result in the series with Crl:CD1(ICR) mice was “Hepatocyte injury caused by porphyrin accumulation, hepatocellular hypertrophy, anemia”; in the series on Beagle dogs (dog, 90-day study), “Increased glycogen associated with increased ALP, anemia”; in the series on Crl:CD(SD) rats (rat, 90-day study), “Hepatocyte injury caused by porphyrin accumulation, hepatocellular hypertrophy, anemia”. In addition, the NOAEL at 90 days stood at 4.1 mg/kg/day in series [9] (female); 0.7 mg/kg/day in series [9] (male); 300 mg/kg/day in [12] (female); 100 mg/kg/day in series [12] (male); 19 mg/kg/day in series [13] (female); 3 mg/kg/day in series [13] (male). In addition, the “NOAEL, fold change vs. corresponding mouse value” in the series with Beagle dogs (female dogs vs female mice) was found to be 73 fold; in the series with Beagle dogs (male dogs vs male mice) it was 143 fold; in the series on Crl:CD(SD) rats (female rats vs female mice) it was 4.6 fold; in the series with Crl:CD(SD) rats (male rats vs male mice), 4.3 fold. The Non-enzymatic degradation result in series [14] is given as “did not present any degradants”.

Broadly, the IC50 is the midpoint of a concentration-inhibition curve. As usually defined, the NOAEL is the highest dose or exposure tested at which no adverse effect was seen.
